Reference: ChEMBL document CHEMBL1137338, “Effects of substitution on 9-(3-bromo-4-fluorophenyl)-5,9-dihydro-3H,4H-2,6-dioxa-4- azacyclopenta[b]naphthalene-1,8-dione, a dihydropyridine ATP-sensitive potassium channel opener” (J Med Chem, 2006)

Columns and labels:
[1] = target: T1, Sulfonylurea receptor 2, Kir6.2 (Homo sapiens, UniProt O60706+Q14654); test: Activity against pig bladder KATP channel opening assessed as ability to relax field-stimulated pig detrusor; type: functional, Sus scrofa; settings: target entry is the homologue from another species
T1 sequence (Q14654 whole entry): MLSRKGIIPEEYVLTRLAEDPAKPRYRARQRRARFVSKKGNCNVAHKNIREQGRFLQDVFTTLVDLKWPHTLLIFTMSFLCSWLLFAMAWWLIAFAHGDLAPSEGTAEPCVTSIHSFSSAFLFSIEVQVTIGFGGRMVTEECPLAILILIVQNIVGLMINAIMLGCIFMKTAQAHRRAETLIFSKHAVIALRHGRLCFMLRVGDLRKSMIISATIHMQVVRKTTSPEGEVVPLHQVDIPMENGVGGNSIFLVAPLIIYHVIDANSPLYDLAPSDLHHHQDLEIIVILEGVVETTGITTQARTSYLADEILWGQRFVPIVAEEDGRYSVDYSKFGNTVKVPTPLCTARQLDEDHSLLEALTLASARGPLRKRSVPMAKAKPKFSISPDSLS
T1 sequence (O60706 whole entry): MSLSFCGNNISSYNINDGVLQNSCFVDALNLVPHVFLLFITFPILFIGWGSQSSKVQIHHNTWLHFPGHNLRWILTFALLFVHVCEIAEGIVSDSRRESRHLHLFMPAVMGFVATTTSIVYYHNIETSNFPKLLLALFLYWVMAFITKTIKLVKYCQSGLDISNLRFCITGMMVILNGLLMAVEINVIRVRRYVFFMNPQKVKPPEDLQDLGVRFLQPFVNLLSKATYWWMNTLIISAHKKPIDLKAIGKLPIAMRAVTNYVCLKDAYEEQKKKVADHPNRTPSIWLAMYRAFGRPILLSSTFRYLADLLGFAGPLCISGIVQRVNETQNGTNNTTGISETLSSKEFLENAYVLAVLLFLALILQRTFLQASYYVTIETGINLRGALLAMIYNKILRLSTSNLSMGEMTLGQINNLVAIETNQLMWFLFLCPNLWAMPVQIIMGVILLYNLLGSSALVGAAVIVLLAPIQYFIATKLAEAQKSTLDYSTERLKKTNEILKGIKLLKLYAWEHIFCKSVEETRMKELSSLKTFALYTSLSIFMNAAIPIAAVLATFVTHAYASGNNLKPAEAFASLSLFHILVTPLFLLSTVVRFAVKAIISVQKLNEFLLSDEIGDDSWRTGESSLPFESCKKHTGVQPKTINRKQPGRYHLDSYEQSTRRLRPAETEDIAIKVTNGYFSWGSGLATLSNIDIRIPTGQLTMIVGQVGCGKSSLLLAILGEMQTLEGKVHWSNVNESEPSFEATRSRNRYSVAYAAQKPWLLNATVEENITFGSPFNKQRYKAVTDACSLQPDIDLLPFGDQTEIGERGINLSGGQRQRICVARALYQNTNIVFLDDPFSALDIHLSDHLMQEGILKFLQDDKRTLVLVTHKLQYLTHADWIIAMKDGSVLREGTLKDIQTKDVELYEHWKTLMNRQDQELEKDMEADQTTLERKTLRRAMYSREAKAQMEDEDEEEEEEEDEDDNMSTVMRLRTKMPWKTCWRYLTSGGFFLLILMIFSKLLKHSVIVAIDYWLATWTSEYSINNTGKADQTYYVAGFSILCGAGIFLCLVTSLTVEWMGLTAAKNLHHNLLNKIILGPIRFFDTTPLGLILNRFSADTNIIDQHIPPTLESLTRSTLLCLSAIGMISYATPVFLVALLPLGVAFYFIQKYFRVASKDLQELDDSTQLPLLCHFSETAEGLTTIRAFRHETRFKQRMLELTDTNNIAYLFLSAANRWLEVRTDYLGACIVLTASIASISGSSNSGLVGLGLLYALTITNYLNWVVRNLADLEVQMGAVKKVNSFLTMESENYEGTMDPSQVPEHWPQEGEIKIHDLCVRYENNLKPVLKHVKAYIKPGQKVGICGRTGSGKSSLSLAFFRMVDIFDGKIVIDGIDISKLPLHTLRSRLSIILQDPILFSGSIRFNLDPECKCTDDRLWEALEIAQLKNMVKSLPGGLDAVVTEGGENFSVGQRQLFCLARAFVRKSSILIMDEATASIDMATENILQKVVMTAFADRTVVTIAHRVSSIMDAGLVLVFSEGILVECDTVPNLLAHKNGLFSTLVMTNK

[2] = target: T1, Sulfonylurea receptor 2, Kir6.2; test: Activity against pig bladder KATP channel opening assessed as ability to relax spontaneous bladder contraction; type: functional, Sus scrofa; settings: target entry is the homologue from another species
Procedure, shortened: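 Spontaneously contracting detrusor strips were taken from near the trigonal region of Landrace pig bladder. Increasing concentrations of test agent were applied, and the reduction in area under the curve (AUC) of the spontaneous contractions was measured.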

[3] = target: T1, Sulfonylurea receptor 2, Kir6.2; test: (§1) Ability to open human urinary bladder Kir6.2 channel containing SUR2B in Ltk cells by FLIPR assay; type: functional, cell-based
Procedure, shortened: (§2)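 Ltk- cells stably transfected with the Kir6.2/SUR2B exon 17- splice variant. Membrane potential was followed with DiBAC dye in a 96-well cell-based kinetic fluorescence (FLIPR) assay. The highest concentration tested was 10 µM. Each compound's maximal fluorescence response was expressed as % of the response to the reference opener.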

[4] = target: T2, Sulfonylurea receptor 2, Kir6.2 (Homo sapiens) (UniProt Q14654+O60706); test: Activity against pig bladder KATP channel opening assessed as ability to relax field-stimulated pig detrusor relative to P1075; type: functional; settings: Sus scrofa; target entry is the homologue from another species
[5] = target: T2, Sulfonylurea receptor 2, Kir6.2 (Homo sapiens); test: Ability to open human urinary bladder Kir6.2 containing SUR2B in Ltk cells by FLIPR assay relative to P1075; type: functional, cell-based; procedure, shortened: as §2
[6] = target: T2, Sulfonylurea receptor 2, Kir6.2 (Homo sapiens); test: Activity against pig bladder KATP channel opening assessed as ability to relax spontaneous bladder contraction relative to P1075; type: functional; settings: Sus scrofa; target entry is the homologue from another species
[7] = target: T2, Sulfonylurea receptor 2, Kir6.2 (Homo sapiens); test: as §1; type: functional, cell-based; settings: filed as partial agonist; procedure, shortened: as §2

| SMILES | EC50 [1] | EC50 [3] | Efficacy [5] | other results |
| --- | --- | --- | --- | --- |
| CCC(C)(C)NC(=NC#N)Nc1cccnc1 | 85.1 nM | 52.5 nM | – | EC50 [2]: 21.9 nM |
| O=C1COCC2=C1[C@@H](c1ccc(F)c(Br)c1)C1=C(COC1=O)N2 | 589 nM | 63.1 nM | 107% | Efficacy [4]: 95% |
| O=C1COCC2=C1C(c1ccc(F)c(Br)c1)C1=C(O)COCC1=N2 (centres undefined) | 126 nM | 27.5 nM | 87% | Efficacy [4]: 97% |
| CC[C@H]1OC(O)=C2C1=NC1=C(C(=O)CSC1)[C@H]2c1ccc(F)c(Br)c1 [listing 1 of 2 here] | 955 nM | – | – | – |
| CCC(C)(C)/N=C(\NC#N)Nc1cccnc1 | – | – | 101% | Efficacy [6]: 100%; Efficacy [4]: 99% |
| CC[C@H]1OC(O)=C2C1=NC1=C(C(=O)CSC1)[C@H]2c1ccc(F)c(Br)c1 [listing 2 of 2 here] | – | – | – | Efficacy [4]: 38% |
| C[C@](O)(C(=O)Nc1ccc(C(=O)c2ccccc2)cc1)C(F)(F)F | – | – | 100% | Efficacy [6]: 100%; Efficacy [4]: 99% |
| CCC[C@H]1OC(O)=C2C1=NC1=C(C(=O)COC1)[C@H]2c1ccc(F)c(Br)c1 (racemic) | 794 nM | 155 nM | – | – |
| CC[C@H]1OC(O)=C2C1=NC1=C(C(=O)COC1)[C@H]2c1ccc(F)c(Br)c1 (racemic) | 490 nM | 95.5 nM | – | – |
| CC[C@H]1OCC(O)=C2C1=NC1=C(C(=O)COC1)[C@H]2c1ccc(Cl)c(Cl)c1 (racemic) | – | – | 58% | Activity [7]: Partial agonist |
| CC[C@H]1OCC(O)=C2C1=NC1=C(C(=O)COC1)[C@H]2c1ccc(F)c(Br)c1 (racemic) | – | – | 30% | Activity [7]: Partial agonist |
| CC[C@H]1OCC(O)=C2C1=NC1=C(C(=O)COC1)[C@H]2c1ccc(F)c(Cl)c1 (racemic) | – | – | 30% | Activity [7]: Partial agonist |
| CC(C)[C@@H]1OC(O)=C2C1=NC1=C(C(=O)COC1)[C@H]2c1ccc(F)c(Br)c1 (relative stereo) | 1200 nM | > 10000 nM | – | Efficacy [4]: 97% |
| CC[C@H]1OC(O)=C2C1=NC1=C(C(=O)OCC1)[C@H]2c1ccc(F)c(Br)c1 (relative stereo) | – | 5010 nM | 54% | – |
| CC[C@@H]1OC(O)=C2C1=NC1=C(C(=O)CSC1)[C@H]2c1ccc(F)c(Br)c1 (relative stereo) | – | 155 nM | 74% | – |
| C[C@@H]1C2=C(C(=O)N1C)[C@H](c1ccc(F)c(Br)c1)C1=C(O)COCC1=N2 (relative stereo) | – | 316 nM | 92% | – |
| C[C@H]1C2=C(C(=O)N1C)[C@H](c1ccc(F)c(Br)c1)C1=C(COCC1=O)N2 (relative stereo) | – | 2.75 nM | 102% | – |
| CC[C@@H]1OC(O)=C2C1=NC1=C(C(=O)OC1)[C@H]2c1ccc(F)c(Br)c1 (relative stereo) | – | 6.03 nM | 94% | – |
| C[C@@H]1OC(=O)C2=C1NC1=C([C@H]2c2ccc(F)c(Br)c2)S(=O)(=O)CC1 (relative stereo) | – | 135 nM | 93% | – |
| C[C@H]1OC(=O)C2=C1NC1=C([C@H]2c2ccc(F)c(Br)c2)S(=O)(=O)CC1 (relative stereo) | – | 407 nM | 86% | – |
| C[C@H]1OC(=O)C2=C1NC1=C([C@H]2c2ccc(F)c(Br)c2)S(=O)(=O)CCC1 (relative stereo) | – | 224 nM | 99% | – |
| C[C@@H]1OC(=O)C2=C1NC1=C([C@H]2c2ccc(F)c(Br)c2)S(=O)(=O)CCC1 (relative stereo) | – | 56.2 nM | 102% | – |
| CC[C@H]1OC(O)=C2C1=NC1=C(C(=O)CSC1)[C@H]2c1ccc(F)c(Br)c1 (relative stereo) | 891 nM | 102 nM | – | – |
| CC(C)C[C@@H]1OC(O)=C2C1=NC1=C(C(=O)COC1)[C@H]2c1ccc(F)c(Br)c1 (relative stereo) | 129 nM | 27.5 nM | 83% | Efficacy [4]: 74% |
| O=C1COCC2=C1[C@@H](c1ccc(F)c(Br)c1)C1=C(O)O[C@@H](c3ccccc3)C1=N2 (relative stereo) | 1290 nM | 257 nM | 68% | Efficacy [4]: 91% |
| CC[C@H]1OC(O)=C2C1=NC1=C(C(=O)CCC1)[C@H]2c1ccc(F)c(Br)c1 (relative stereo) | – | 251 nM | 83% | – |
| CC[C@@H]1OC(O)=C2C1=NC1=C(C(=O)CCC1)[C@H]2c1ccc(F)c(Br)c1 (relative stereo) | – | 56.2 nM | 87% | – |
